Here are results for 18 molecules from ChEMBL document CHEMBL2375225, “Structure-activity relationship of 5-chloro-2-methyl-3-(1,2,3,6-tetrahydropyridin-4-yl)-1H-indole analogues as 5-HT(6) receptor agonists” (Eur J Med Chem, 2013).

Assay [1] addresses Sodium-dependent serotonin transporter (Rattus norvegicus, UniProt P31652). Kind of assay: Displacement of [3H]-5-HT from rat SERT. A general note: Loss of bound radioactivity is the signal in a displacement assay; it reports binding, not function.
In assay [2] the target is 5-hydroxytryptamine receptor 7 (Homo sapiens, UniProt P34969). In words: Displacement of [3H]LSD from human 5HT7 receptor.
Chain of 5-hydroxytryptamine receptor 7 (P34969 whole entry): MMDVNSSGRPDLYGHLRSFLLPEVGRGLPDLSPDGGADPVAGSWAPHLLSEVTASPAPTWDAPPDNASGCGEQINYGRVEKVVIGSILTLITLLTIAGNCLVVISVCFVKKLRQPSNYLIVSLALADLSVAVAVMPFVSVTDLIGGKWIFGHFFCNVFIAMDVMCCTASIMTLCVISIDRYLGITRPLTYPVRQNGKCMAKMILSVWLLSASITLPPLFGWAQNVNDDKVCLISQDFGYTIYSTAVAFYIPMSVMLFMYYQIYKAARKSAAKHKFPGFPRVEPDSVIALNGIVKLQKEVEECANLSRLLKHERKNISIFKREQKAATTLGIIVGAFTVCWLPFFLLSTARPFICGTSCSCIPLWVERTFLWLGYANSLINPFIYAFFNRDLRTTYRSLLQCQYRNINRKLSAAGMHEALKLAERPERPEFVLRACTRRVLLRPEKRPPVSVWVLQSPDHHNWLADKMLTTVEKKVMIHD
Assay [3] concerns the target T1, 5-hydroxytryptamine receptor 2C (Homo sapiens, UniProt P28335).
T1 sequence (P28335 whole entry): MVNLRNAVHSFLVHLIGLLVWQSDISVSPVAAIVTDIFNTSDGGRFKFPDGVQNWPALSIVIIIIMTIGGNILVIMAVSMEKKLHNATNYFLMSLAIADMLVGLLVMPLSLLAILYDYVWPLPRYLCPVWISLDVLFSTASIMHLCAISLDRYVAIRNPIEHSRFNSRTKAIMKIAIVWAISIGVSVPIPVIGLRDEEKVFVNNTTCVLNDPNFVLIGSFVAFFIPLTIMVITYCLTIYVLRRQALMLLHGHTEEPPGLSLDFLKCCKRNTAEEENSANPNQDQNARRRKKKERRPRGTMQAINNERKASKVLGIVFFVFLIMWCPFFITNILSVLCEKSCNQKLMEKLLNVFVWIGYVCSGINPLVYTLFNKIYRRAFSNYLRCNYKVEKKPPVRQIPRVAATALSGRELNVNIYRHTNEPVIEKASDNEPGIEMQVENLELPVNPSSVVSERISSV
In words: Displacement of [3H]-mesulergine from human 5HT2C receptor.

Assay [4] has as its target 5-hydroxytryptamine receptor 2A (Homo sapiens, UniProt P28223). Kind of assay: Displacement of [3H]-ketanserin from human 5HT2A receptor.
Assay [5] can be described thus: Displacement of [3H]-5-HT from calf 5HT1D receptor. More on the design: species or system Bos taurus.
Assay [6] has as its target 5-hydroxytryptamine receptor 1B (Rattus norvegicus, UniProt P28564). In words: Displacement of [125I]-iodocyanopindolol from rat 5HT1B receptor.
Assay [7] has as its target T2, 5-hydroxytryptamine receptor 1A (Rattus norvegicus, UniProt P19327).
T2 sequence (P19327 whole entry): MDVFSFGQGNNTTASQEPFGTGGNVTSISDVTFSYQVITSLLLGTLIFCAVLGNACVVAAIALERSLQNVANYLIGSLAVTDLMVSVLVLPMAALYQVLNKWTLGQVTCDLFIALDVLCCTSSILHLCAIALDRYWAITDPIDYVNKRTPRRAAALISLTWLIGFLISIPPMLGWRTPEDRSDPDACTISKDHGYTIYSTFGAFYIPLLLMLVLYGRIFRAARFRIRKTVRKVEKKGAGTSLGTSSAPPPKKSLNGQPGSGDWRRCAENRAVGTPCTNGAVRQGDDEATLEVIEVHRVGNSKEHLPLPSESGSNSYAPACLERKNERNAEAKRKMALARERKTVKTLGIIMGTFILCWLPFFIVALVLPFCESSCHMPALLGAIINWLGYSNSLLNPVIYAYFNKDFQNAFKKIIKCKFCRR
In words: Displacement of [3H]-8-OH-DPAT from rat 5HT1A receptor.

For assay [8], the target named is T3, 5-hydroxytryptamine receptor 6 (Homo sapiens, UniProt P50406). Kind of assay: Displacement of [3H]LSD from human 5HT6 receptor expressed in HEK cell membranes after 1 hr by liquid scintillation counting analysis. Set-up: species or system HEK293. Summed up:
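Compounds were made up as 1 mM DMSO stocks and diluted in 20 mM HEPES, 0.1% ascorbic acid, pH 7.4. They were incubated 1 h at 37 °C with [3H]LSD (1 nM final) and membranes (23 µg protein) from HEK cells expressing human 5-HT6. Binding was stopped by filtration through GF/B filters presoaked in 0.1% polyethyleneimine, with three buffer washes, then counted by liquid scintillation. Single determination.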

The nature of assay [9]: Displacement of [3H]-GR65630 from 5HT3 receptor in rat/mouse NG108 cells. The class given is cell-based.
Assay [10] addresses T3, 5-hydroxytryptamine receptor 6. Kind of assay: Antagonist activity at human 5HT6 receptor expressed in human HeLa cells assessed as inhibition of 5HT-induced cAMP accumulation relative to control. The class given is functional, cell-based. Set-up: scale not given: the % may be the effect or the level left.
For assay [11] the target is unchanged. Kind of assay: Displacement of [3H]LSD from human 5HT6 receptor expressed in CHO cell membranes after 1 hr by liquid scintillation counting analysis.
Assay [12] has as its target 5-hydroxytryptamine receptor 4 (Cavia porcellus, UniProt O70528). Kind of assay: Displacement of [3H]-GR113808 from guinea pig 5HT4 receptor.
Assay [13] concerns the target T3, 5-hydroxytryptamine receptor 6. Kind of assay: Partial agonist activity at human 5HT6 receptor expressed in BHK cells assessed as stimulation of cAMP production after 45 minutes relative to control. The class given is functional, cell-based. A digest of the protocol: (§1)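 BHK cells stably transfected with the human 5-HT6 receptor, grown in MEM-α with 10% dialysed heat-inactivated FCS at 37 °C under 5% CO2. Cells were detached with 5 mM EDTA in PBS, seeded at 10,000 cells/well and left to adhere ≥12 h. They were then washed and placed in serum-free MEM-α, exposed to compound for 45 min, washed with PBS, and intracellular cAMP measured by enzyme immunoassay.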
Background: cAMP levels reflect the balance of adenylyl cyclase and phosphodiesterase activity.

Assay [14] has the same target. Kind of assay: Partial agonist activity at human 5HT6 receptor expressed in BHK cells assessed as stimulation of cAMP production after 45 minutes. The class given is functional, cell-based. A digest of the protocol: as §1
Assay [15] shares this target. Kind of assay: Agonist activity at human 5HT6 receptor expressed in BHK cells assessed as stimulation of cAMP production after 45 minutes relative to control. Format: functional, cell-based. A digest of the protocol: as §1
For assay [16] the target is unchanged. In words: Agonist activity at human 5HT6 receptor expressed in BHK cells assessed as stimulation of cAMP production after 45 minutes. The class given is functional, cell-based. A digest of the protocol: as §1

Chain of 5-hydroxytryptamine receptor 2A (P28223 whole entry): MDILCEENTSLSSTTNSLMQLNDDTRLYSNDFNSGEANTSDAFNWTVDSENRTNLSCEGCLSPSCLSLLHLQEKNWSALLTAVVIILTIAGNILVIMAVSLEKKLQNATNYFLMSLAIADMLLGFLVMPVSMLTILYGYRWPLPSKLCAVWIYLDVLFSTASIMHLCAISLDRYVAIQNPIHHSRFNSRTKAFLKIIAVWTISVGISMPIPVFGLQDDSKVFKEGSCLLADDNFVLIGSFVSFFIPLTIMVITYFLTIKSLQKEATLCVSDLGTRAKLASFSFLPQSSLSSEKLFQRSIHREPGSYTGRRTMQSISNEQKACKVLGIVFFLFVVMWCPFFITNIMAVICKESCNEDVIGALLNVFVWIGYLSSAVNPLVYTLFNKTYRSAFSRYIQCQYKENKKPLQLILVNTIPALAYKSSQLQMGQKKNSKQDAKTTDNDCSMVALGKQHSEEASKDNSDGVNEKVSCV
Chain of Sodium-dependent serotonin transporter (P31652 whole entry): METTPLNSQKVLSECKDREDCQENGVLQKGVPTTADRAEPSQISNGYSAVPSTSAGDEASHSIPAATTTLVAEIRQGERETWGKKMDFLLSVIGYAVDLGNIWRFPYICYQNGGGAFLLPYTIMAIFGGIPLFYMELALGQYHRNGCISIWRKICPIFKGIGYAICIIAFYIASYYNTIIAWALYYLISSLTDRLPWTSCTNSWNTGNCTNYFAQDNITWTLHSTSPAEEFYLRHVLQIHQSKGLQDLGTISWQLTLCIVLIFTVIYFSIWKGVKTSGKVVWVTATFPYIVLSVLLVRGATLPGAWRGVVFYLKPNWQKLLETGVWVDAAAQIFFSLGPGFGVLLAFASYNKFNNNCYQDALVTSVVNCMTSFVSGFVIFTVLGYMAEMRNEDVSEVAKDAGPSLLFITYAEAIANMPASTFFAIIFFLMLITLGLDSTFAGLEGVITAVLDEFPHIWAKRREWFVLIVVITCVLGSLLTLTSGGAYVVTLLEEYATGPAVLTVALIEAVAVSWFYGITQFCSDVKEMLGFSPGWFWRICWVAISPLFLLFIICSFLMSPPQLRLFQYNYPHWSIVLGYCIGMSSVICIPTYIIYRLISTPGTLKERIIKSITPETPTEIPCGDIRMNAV
Chain of 5-hydroxytryptamine receptor 1B (P28564 whole entry): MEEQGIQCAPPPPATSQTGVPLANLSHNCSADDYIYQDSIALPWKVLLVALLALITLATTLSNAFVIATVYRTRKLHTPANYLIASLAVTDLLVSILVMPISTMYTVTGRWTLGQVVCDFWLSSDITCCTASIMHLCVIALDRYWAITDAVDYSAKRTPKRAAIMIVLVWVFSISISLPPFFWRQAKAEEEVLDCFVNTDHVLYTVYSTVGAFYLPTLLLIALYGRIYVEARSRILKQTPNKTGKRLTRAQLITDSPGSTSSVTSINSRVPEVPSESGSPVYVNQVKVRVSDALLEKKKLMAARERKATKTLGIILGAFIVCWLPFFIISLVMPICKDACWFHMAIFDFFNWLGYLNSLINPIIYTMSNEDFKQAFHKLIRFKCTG
T3 sequence (P50406 whole entry): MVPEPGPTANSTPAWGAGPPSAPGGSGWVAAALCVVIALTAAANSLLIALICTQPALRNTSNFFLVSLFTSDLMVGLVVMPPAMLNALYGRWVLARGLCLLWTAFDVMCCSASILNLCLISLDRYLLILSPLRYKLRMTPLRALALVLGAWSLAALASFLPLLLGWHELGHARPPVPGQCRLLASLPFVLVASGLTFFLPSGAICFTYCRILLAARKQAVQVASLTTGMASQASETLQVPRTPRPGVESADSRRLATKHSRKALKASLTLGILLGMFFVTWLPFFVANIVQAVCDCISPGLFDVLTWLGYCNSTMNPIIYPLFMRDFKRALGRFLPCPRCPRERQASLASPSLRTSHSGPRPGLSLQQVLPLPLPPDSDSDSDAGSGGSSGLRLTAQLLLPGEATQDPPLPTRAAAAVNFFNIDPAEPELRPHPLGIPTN
Chain of 5-hydroxytryptamine receptor 4 (O70528 whole entry): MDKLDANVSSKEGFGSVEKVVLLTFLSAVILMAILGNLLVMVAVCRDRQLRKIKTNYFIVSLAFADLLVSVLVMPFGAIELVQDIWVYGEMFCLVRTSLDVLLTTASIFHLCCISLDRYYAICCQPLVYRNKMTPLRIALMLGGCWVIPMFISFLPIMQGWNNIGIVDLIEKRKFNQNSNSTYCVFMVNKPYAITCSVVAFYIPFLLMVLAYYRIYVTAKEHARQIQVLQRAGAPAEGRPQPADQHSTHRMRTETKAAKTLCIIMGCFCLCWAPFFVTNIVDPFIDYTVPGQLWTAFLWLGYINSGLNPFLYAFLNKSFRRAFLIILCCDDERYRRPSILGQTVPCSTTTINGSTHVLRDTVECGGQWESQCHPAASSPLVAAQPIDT

Regarding `Cc1[nH]c2ccc(-c3ccsc3)cc2c1C1=CCNCC1`, the IC50 (as a rule, the midpoint of a concentration-inhibition curve) was over 1 µM in assay [1]; 0.69 µM in assay [2]; over 1 µM in [3]; over 1 µM in assay [4]; 0.033 µM in assay [5]; 0.012 µM in assay [6]. Also, the figures for the concentration for half-maximal inhibition (IC50) in assay [7] and in assay [8] were over 1 µM and 0.7 µM, respectively.
For `C1=C(c2c(-c3ccccc3)[nH]c3ccccc23)CCNC1`, the IC50 in assay [9] is 0.27 µM; in assay [3], 0.1 µM; in [4] it was 0.05 µM; in [5], over 1 µM; in assay [6], over 1 µM; in [7], over 1 µM.
For the molecule `Cc1c(C2=CCNCC2)c2cc(Cl)ccc2n1S(=O)(=O)c1ccccc1`, the Activity in assay [10] is 0%. This molecule also showed an IC50 in assay [11] of 0.002 µM.
As for `Cc1[nH]c2ccccc2c1C1=CCNCC1`, the 50% inhibitory concentration (IC50) in assay [1] is over 1 µM; in assay [2] it was over 1 µM; in assay [12], 1 µM; in assay [9], 2.3 µM; in assay [3], 2.9 µM; in assay [4], 1.5 µM. In addition, the half-maximal inhibitory concentration (IC50) came out at 1.2 µM in assay [5], 0.89 µM in [6], 5.7 µM in assay [7] and 0.2 µM in assay [8]. In assay [13], the Activity turned out to be 78%. Moreover, the 50% effective concentration (EC50) (in general, the concentration that produces a half-maximal response) in assay [14] is 1.1 µM.
With `Cc1[nH]c2ccc(Br)cc2c1C1=CCNCC1`, the IC50 in [1] worked out at 4.8 µM; in [2], 0.48 µM; in [3] it was 0.42 µM; in assay [4] it was 0.4 µM; in assay [5], 0.13 µM; in assay [6] it was 0.075 µM. For the same molecule, the IC50 is 0.66 µM in assay [7] and 0.01 µM in [8]. Also, in assay [15], the Activity was 100%. Also, in assay [16], the EC50 came out at 0.0027 µM.
`Cc1[nH]c2ccc(Oc3ccccc3[N+](=O)[O-])cc2c1C1=CCNCC1` displayed a half-maximal inhibitory concentration (IC50) in [8] of 0.009 µM.
Take `Cc1[nH]c2ccc(NS(=O)(=O)c3ccccc3)cc2c1C1=CCNCC1`: the Activity in assay [13] was found to be 60%. In assay [11], this molecule registered an IC50 of 0.029 µM. Further, the EC50 in assay [14] came to 0.021 µM.
On to `CSc1ccc2[nH]c(C)c(C3=CCNCC3)c2c1`, for which the Activity in assay [13] amounted to 58%. The IC50 in assay [8] amounted to 0.02 µM. Also, the EC50 in [14] is 0.0066 µM.
Regarding `Cc1[nH]c2ccc(OS(=O)(=O)C(F)(F)F)cc2c1C1=CCNCC1`, the concentration for half-maximal inhibition (IC50) in assay [1] was over 1 µM; in [2], 1.8 µM; in assay [3] it was 0.99 µM; in [4] it was over 1 µM; in assay [5], 0.035 µM; in [6], 0.029 µM. For the same molecule, the IC50 is over 1 µM in [7] and 0.05 µM in assay [8]. For the same molecule, in assay [13], the Activity stood at 65%. The EC50 in assay [14] stood at 0.032 µM.
As for `COc1ccc2[nH]cc(C3=CCNCC3)c2c1` [RU-24969], the results for the IC50 in assay [9], in assay [5] and in assay [6] were over 1 µM, 0.02 µM and 0.006 µM, respectively.
As for `Cc1[nH]c2ccc([N+](=O)[O-])cc2c1C1=CCNCC1`, the 50% inhibitory concentration (IC50) in assay [1] is over 1 µM; in assay [2], over 1 µM; in assay [3], over 1 µM; in assay [4], 1 µM; in [5] it was 0.31 µM; in assay [6], 0.57 µM. The IC50 in assay [7] was 0.89 µM; in [8] it was 0.01 µM. Besides, the Activity in [13] worked out at 28%. Also, the EC50 in [14] was determined as 0.032 µM.
In turn, `CCn1c(C)c(C2=CCNCC2)c2cc(Cl)ccc21` registered an IC50 in assay [8] of 0.1 µM.
`Cc1[nH]c2ccc(F)cc2c1C1=CCNCC1`: the IC50 worked out at 1.9 µM in [1]; 3.1 µM in assay [2]; 0.7 µM in assay [3]; 0.95 µM in assay [4]; 0.16 µM in assay [5]; 0.2 µM in assay [6]. In addition, the concentration for half-maximal inhibition (IC50) in [7] was over 1 µM; in assay [8] it was 0.03 µM. In [15], the Activity worked out at 100%. Further, in [16], the EC50 came to 0.0053 µM.
On to `Cc1[nH]c2ccc(-c3ccccc3)cc2c1C1=CCNCC1`, for which the IC50 in assay [1] is over 1 µM; in [2], 3.7 µM; in [3] it was over 1 µM; in assay [4], over 1 µM; in assay [5], 0.39 µM; in assay [6], 0.14 µM. In addition, the values for the concentration for half-maximal inhibition (IC50) in assay [7] and in [8] were over 1 µM and 1 µM, respectively.
In the case of `N#Cc1ccc2[nH]cc(C3=CCNCC3)c2c1`, the Activity in assay [13] amounted to 44%. For the same molecule, in [8], the 50% inhibitory concentration (IC50) was found to be 0.02 µM. Also, the EC50 in assay [14] was determined as 0.13 µM.
As for `Cc1[nH]c2ccc(OC(C)C)cc2c1C1=CCNCC1`, in assay [8], the IC50 was 0.1 µM.
The same measure, in the same setting: next, `CCCn1c(C)c(C2=CCNCC2)c2cc(Cl)ccc21`: 0.08 µM; `Cc1c(C2=CCNCC2)c2cc(Cl)ccc2n1C`: 0.04 µM.
